Converted amounts (≈) assume the structure as drawn.
Tests used:
[1] = system: MCF7; assay: Cytotoxicity against human MCF7 cells assessed inhibition of cell proliferation after 3 days by MTT assay; conditions: MCF7, 72 h
[2] = system: HT-29; assay: Down regulation of VEGF gene expression in human HT-29 cells at 2 ng/mL after 48 hrs by RT-qPCR analysis relative to control; type: functional
Summary of the method: (§1)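 HT-29 or MCF-7 cells grown to 70–80% confluence, serum-starved 24 h, then exposed to compound in DMSO for 48 h; DMSO-only control. Total RNA extracted and transcript measured by RT-qPCR, normalized to β-actin and expressed as percentage of control. At least three measurements; mean ± SEM; one-sample t-test.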

[3] = system: MCF7; assay: Potency index, ratio of compound activity to resveratrol activity for down regulation of VEGF gene expression in human MCF7 cells; type: functional
[4] = Selectivity ratio of IC50 for HEK293 cells to IC50 for human HT-29 cells; type: ADME, cell-based; conditions: HEK293 cells versus HT-29 cells, read-out: Ratio IC50
[5] = system: HT-29; assay: Potency index, ratio of compound activity to resveratrol activity for down regulation of c-Myc gene expression in human HT-29 cells; type: functional
[6] = system: HT-29; assay: Inhibition of VEGF protein secretion in human HT-29 cells at 1 ng/mL after 72 hrs by ELISA relative to control; type: functional; set-up: scale not given: the % may be the effect or the level left
[7] = system: HT-29; assay: Down regulation of hTERT gene expression in human HT-29 cells at 1 ng/mL after 48 hrs by RT-qPCR analysis relative to control; type: functional
Summary of the method: as §1

[8] = system: MCF7; assay: Down regulation of hTERT gene expression in human MCF7 cells at 2 ng/mL after 48 hrs by RT-qPCR analysis relative to control; type: functional
Summary of the method: as §1

[9] = Inhibition of VEGF protein secretion in human HT-29 cells at 2 ng/mL after 72 hrs by ELISA relative to control; type: functional; set-up: scale not given: the % may be the effect or the level left
[10] = system: HT-29; assay: Down regulation of c-Myc gene expression in human HT-29 cells at 2 ng/mL after 48 hrs by RT-qPCR analysis relative to control; type: functional
Summary of the method: as §1

[11] = system: HT-29; assay: Down regulation of hTERT gene expression in human HT-29 cells at 3 ng/mL after 48 hrs by RT-qPCR analysis relative to control; type: functional
Summary of the method: as §1

[12] = system: MCF7; assay: Inhibition of VEGF protein secretion in human MCF7 cells at 2 ng/mL after 72 hrs by ELISA relative to control; type: functional; set-up: scale not given: the % may be the effect or the level left
[13] = system: HT-29; assay: Down regulation of VEGF gene expression in human HT-29 cells at 1 ng/mL after 48 hrs by RT-qPCR analysis relative to control; type: functional
Summary of the method: as §1

[14] = system: MCF7; assay: Potency index, ratio of compound activity to resveratrol activity for down regulation of hTERT gene expression in human MCF7 cells; type: functional
[15] = system: MCF7; assay: Inhibition of VEGF protein secretion in human MCF7 cells at 1 ng/mL after 72 hrs by ELISA relative to control; type: functional; set-up: scale not given: the % may be the effect or the level left
[16] = system: MCF7; assay: Potency index, ratio of compound activity to resveratrol activity for down regulation of c-Myc gene expression in human MCF7 cells; type: functional
[17] = system: HT-29; assay: Down regulation of hTERT gene expression in human HT-29 cells at 2 ng/mL after 48 hrs by RT-qPCR analysis relative to control; type: functional
Summary of the method: as §1

[18] = system: HEK293; assay: Cytotoxicity against HEK293 cells assessed inhibition of cell proliferation after 3 days by MTT assay; conditions: Homo sapiens, HEK293, 72 h
[19] = system: MCF7; assay: Down regulation of hTERT gene expression in human MCF7 cells at 1 ng/mL after 48 hrs by RT-qPCR analysis relative to control; type: functional
Summary of the method: as §1

[20] = system: HT-29; assay: Cytotoxicity against human HT-29 cells assessed inhibition of cell proliferation after 3 days by MTT assay; conditions: HT-29, 72 h
[21] = Selectivity ratio of IC50 for HEK293 cells to IC50 for human MCF7 cells; type: ADME, cell-based; conditions: HEK293 cells versus MCF7 cells, read-out: Ratio IC50
[22] = system: HT-29; assay: Down regulation of c-Myc gene expression in human HT-29 cells at 1 ng/mL after 48 hrs by RT-qPCR analysis relative to control; type: functional
Summary of the method: as §1

[23] = system: HT-29; assay: Down regulation of VEGF gene expression in human HT-29 cells at 3 ng/mL after 48 hrs by RT-qPCR analysis relative to control; type: functional
Summary of the method: as §1

[24] = system: MCF7; assay: Down regulation of VEGF gene expression in human MCF7 cells at 1 ng/mL after 48 hrs by RT-qPCR analysis relative to control; type: functional
Summary of the method: as §1

[25] = system: HT-29; assay: Down regulation of c-Myc gene expression in human HT-29 cells at 3 ng/mL after 48 hrs by RT-qPCR analysis relative to control; type: functional
Summary of the method: as §1

[26] = system: MCF7; assay: Down regulation of c-Myc gene expression in human MCF7 cells at 2 ng/mL after 48 hrs by RT-qPCR analysis relative to control; type: functional
Summary of the method: as §1

[27] = system: HT-29; assay: Inhibition of VEGF protein secretion in human HT-29 cells at 3 ng/mL after 72 hrs by ELISA relative to control; type: functional; set-up: scale not given: the % may be the effect or the level left
[28] = system: HT-29; assay: Potency index, ratio of compound activity to resveratrol activity for down regulation of hTERT gene expression in human HT-29 cells; type: functional
[29] = system: MCF7; assay: Down regulation of VEGF gene expression in human MCF7 cells at 2 ng/mL after 48 hrs by RT-qPCR analysis relative to control; type: functional
Summary of the method: as §1

[30] = system: MCF7; assay: Down regulation of c-Myc gene expression in human MCF7 cells at 1 ng/mL after 48 hrs by RT-qPCR analysis relative to control; type: functional
Summary of the method: as §1

[31] = system: HT-29; assay: Down regulation of VEGF gene expression in human HT-29 cells at 10 ug/mL after 48 hrs by RT-qPCR analysis relative to control; type: functional
Summary of the method: as §1

[32] = system: MCF7; assay: Down regulation of c-Myc gene expression in human MCF7 cells at 10 ug/mL after 48 hrs by RT-qPCR analysis relative to control; type: functional
Summary of the method: as §1

[33] = system: HT-29; assay: Inhibition of VEGF protein secretion in human HT-29 cells at 10 ug/mL after 72 hrs by ELISA relative to control; type: functional; set-up: scale not given: the % may be the effect or the level left
[34] = system: HT-29; assay: Down regulation of c-Myc gene expression in human HT-29 cells at 10 ug/mL after 48 hrs by RT-qPCR analysis relative to control; type: functional
Summary of the method: as §1

[35] = system: HT-29; assay: Down regulation of hTERT gene expression in human HT-29 cells at 10 ug/mL after 48 hrs by RT-qPCR analysis relative to control; type: functional
Summary of the method: as §1

[36] = system: MCF7; assay: Down regulation of VEGF gene expression in human MCF7 cells at 10 ug/mL after 48 hrs by RT-qPCR analysis relative to control; type: functional
Summary of the method: as §1

[37] = system: MCF7; assay: Inhibition of VEGF protein secretion in human MCF7 cells at 10 ug/mL after 72 hrs by ELISA relative to control; type: functional; set-up: scale not given: the % may be the effect or the level left
[38] = system: MCF7; assay: Down regulation of hTERT gene expression in human MCF7 cells at 10 ug/mL after 48 hrs by RT-qPCR analysis relative to control; type: functional
Summary of the method: as §1

Q: For `COc1ccc(/C=C/c2ccc(N)cc2)cc1`, which IC50 [1] is on record?
A: The IC50 was 0.0021 µg/mL (≈ 0.00932 µM).

Q: And the Activity [2]?
A: Its Activity is 66%.

Q: What about the Ratio [3] of the same compound?
A: Its Ratio is 5000.

Q: And the selectivity ratio [4]?
A: Its selectivity ratio is 3.4.

Q: And the Ratio [5]?
A: Its Ratio is 3000.

Q: And the Activity [6]?
A: The Activity was 92%.

Q: And the Activity [7]?
A: The Activity was 100%.

Q: What about the Activity [8] of the same compound?
A: Its Activity is 51%.

Q: What about the Activity [9] of the same compound?
A: Its Activity is 84%.

Q: What about the Activity [10] of the same compound?
A: Its Activity is 71%.

Q: What about the Activity [11] of the same compound?
A: Its Activity is 48%.

Q: And the Activity [12]?
A: The Activity was 75%.

Q: And the Activity [13]?
A: The Activity was 65%.

Q: And the Ratio [14]?
A: Its Ratio is 3000.

Q: And the Activity [15]?
A: The Activity was 100%.

Q: What about the Ratio [16] of the same compound?
A: Its Ratio is 3000.

Q: And the Activity [17]?
A: The Activity was 100%.

Q: What about the IC50 [18] of the same compound?
A: The IC50 was 0.012 µg/mL (≈ 0.0533 µM).

Q: What about the Activity [19] of the same compound?
A: Its Activity is 80%.

Q: And the IC50 [20]?
A: The IC50 was 0.0036 µg/mL (≈ 0.016 µM).

Q: What about the selectivity ratio [21] of the same compound?
A: The selectivity ratio was 5.7.

Q: And the Activity [22]?
A: Its Activity is 88%.

Q: What about the Activity [23] of the same compound?
A: The Activity was 67%.

Q: What about the Activity [24] of the same compound?
A: Its Activity is 48%.

Q: What about the Activity [25] of the same compound?
A: Its Activity is 69%.

Q: And the Activity [26]?
A: The Activity was 30%.

Q: And the Activity [27]?
A: The Activity was 59%.

Q: And the Ratio [28]?
A: The Ratio was 3000.

Q: And the Activity [29]?
A: Its Activity is 36%.

Q: And the Activity [30]?
A: Its Activity is 54%.

Q: With `Oc1ccc(/C=C/c2cc(O)cc(O)c2)cc1` [RESVERATROL] as the compound, how does the IC50 [1] read?
A: The IC50 was 16.1 µg/mL (≈ 70.5 µM).

Q: What about the selectivity ratio [4] of the same compound?
A: The selectivity ratio was 0.2.

Q: And the Activity [31]?
A: Its Activity is 65%.

Q: What about the Activity [32] of the same compound?
A: Its Activity is 41%.

Q: What about the Activity [33] of the same compound?
A: The Activity was 78%.

Q: And the Activity [34]?
A: Its Activity is 51%.

Q: And the Activity [35]?
A: Its Activity is 57%.

Q: And the Activity [36]?
A: The Activity was 54%.

Q: And the Activity [37]?
A: Its Activity is 100%.

Q: And the Activity [38]?
A: The Activity was 77%.

Q: And the IC50 [18]?
A: Its IC50 is 7.1 µg/mL (≈ 31.1 µM).

Q: And the IC50 [20]?
A: Its IC50 is 34.1 µg/mL (≈ 149 µM).

Q: And the selectivity ratio [21]?
A: Its selectivity ratio is 0.4.
